Test results as given in ChEMBL document CHEMBL1123250, “Chloroalanyl antibiotic peptides: antagonism of their antimicrobial effects by L-alanine and L-alanyl peptides in gram-negative bacteria” (1986).
Converted amounts (≈) assume the structure as drawn.

Columns and labels:
[1] = tested on: Escherichia coli; experiment: Compound was tested for antibacterial activity against Escherichia coli; type: functional
Procedure, shortened: (§1)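 Agar dilution MIC on defined peptide susceptibility agar. Inoculum made by growing overnight in liquid peptide susceptibility medium, then diluting to about 1 × 10^7 cfu/mL. Applied by Steers replicator to plates carrying serial 2-fold peptide dilutions. Incubated overnight at 37 °C. MIC = lowest concentration allowing growth of fewer than 10 colonies after 16-18 h.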

[2] = tested on: Proteus mirabilis; experiment: Compound was tested for antibacterial activity against Proteus mirabilis; type: functional; procedure, shortened: as §1
[3] = tested on: Shigella flexneri; experiment: Compound was tested for antibacterial activity against Shigella flexneri; type: functional; procedure, shortened: as §1
[4] = tested on: Streptococcus agalactiae; experiment: Compound was tested for antibacterial activity against Streptococcus agalactiae; type: functional
Procedure, shortened: (§2)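 Inoculum made from colonies grown overnight on chocolate or blood agar, resuspended in liquid medium to 10' cfu/mL. Applied by Steers replicator to serial 2-fold peptide dilutions. Incubated overnight at 37 °C under 7% CO2. MIC = lowest concentration giving fewer than 10 colonies at 16-18 h.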

[5] = tested on: Staphylococcus aureus; experiment: Compound was tested for antibacterial activity against Staphylococcus aureus; type: functional; procedure, shortened: as §1
[6] = tested on: Staphylococcus epidermidis; experiment: Compound was tested for antibacterial activity against Staphylococcus epidermidis; type: functional; procedure, shortened: as §1
[7] = tested on: Enterococcus faecalis; experiment: Compound was tested for antibacterial activity against Streptococcus faecalis; type: functional; procedure, shortened: as §1
[8] = tested on: Haemophilus influenzae; experiment: Compound was tested for antibacterial activity against Hemophilus influenzae; type: functional; procedure, shortened: as §2
[9] = tested on: Streptococcus pyogenes; experiment: Compound was tested for antibacterial activity against Streptococcus pyogenes; type: functional; procedure, shortened: as §2
[10] = tested on: Enterobacter cloacae; experiment: Compound was tested for antibacterial activity against Enterobacter cloacae; type: functional; procedure, shortened: as §1
[11] = tested on: Morganella morganii; experiment: Compound was tested for antibacterial activity against Morganella morganii; type: functional; procedure, shortened: as §1
[12] = biological target: Alanine racemase, biosynthetic (Escherichia coli K-12) (UniProt P0A6B4); experiment: Compound was tested for enzyme activity against alanine racemase; per mg of protein
Sequence of Alanine racemase, biosynthetic (Escherichia coli K-12) (P0A6B4 whole entry): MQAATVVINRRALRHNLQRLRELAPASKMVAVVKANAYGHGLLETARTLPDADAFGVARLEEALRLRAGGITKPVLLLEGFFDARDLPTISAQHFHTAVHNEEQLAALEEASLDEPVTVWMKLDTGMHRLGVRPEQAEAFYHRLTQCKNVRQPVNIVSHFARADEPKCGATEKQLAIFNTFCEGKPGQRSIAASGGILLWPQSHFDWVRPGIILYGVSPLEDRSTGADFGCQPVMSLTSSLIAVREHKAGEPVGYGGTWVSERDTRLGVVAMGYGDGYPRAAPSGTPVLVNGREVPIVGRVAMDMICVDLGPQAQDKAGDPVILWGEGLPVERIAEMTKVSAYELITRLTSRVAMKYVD
Procedure, shortened: (§3)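 E. coli JSR-0 grown at 37 °C in Davis-Mingioli medium with Met/Pro (50 µg/mL) and Leu/Ile/Val (100 µg/mL). Some cultures had 5% sucrose or 500 µg/mL L-Ala. Agent added at ~100 Klett units; cells harvested after 30 min, washed and sonicated. Racemase read D→L in the supernatant, coupled to L-alanine dehydrogenase (NADH, 340 nm): 10 mM D-Ala, 5 mM NAD+, CHES pH 9.0, 37 °C.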

[13] = tested on: Escherichia coli; experiment: Compound was tested for enzyme activity against transaminase B; per mg of protein
Procedure, shortened: (§4)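 Homogenates of E. coli JSR-0 taken 30 min after agent addition at ~100 Klett units (Davis-Mingioli medium with Met/Pro, Leu/Ile/Val, and in some cultures sucrose or L-Ala). Valine→α-ketoisovalerate transamination read in Tris-HCl pH 7.8 with pyridoxal phosphate and α-ketoglutarate at 37 °C. Timed aliquots derivatized with 2,4-dinitrophenylhydrazine; hydrazone read at 430 nm against a standard curve.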

[14] = biological target: Alanine racemase, biosynthetic (Escherichia coli K-12) (UniProt P0A6B4); experiment: Compound was tested for enzyme activity against alanine racemase; per mg protein; procedure, shortened: as §3
[15] = tested on: Escherichia coli; experiment: Compound was tested for enzyme activity against transaminase B; per mg protein; procedure, shortened: as §4

Compound	MIC [1]	MIC [2]	MIC [3]	MIC [4]	MIC [5]	MIC [6]	MIC [7]	MIC [8]	MIC [9]	MIC [10]	MIC [11]	specific activity [12]	specific activity [13]	specific activity [14]	specific activity [15]
CN[C@@H](C)C(=O)N[C@@H](CCl)C(=O)O	6.25 µg/mL (≈ 30 µM)	> 100 µg/mL	100 µg/mL (≈ 479 µM)	6.25 µg/mL (≈ 30 µM)	0.39 µg/mL (≈ 1.87 µM)	3.12 µg/mL (≈ 15 µM)	100 µg/mL (≈ 479 µM)	12.5 µg/mL (≈ 59.9 µM)							
O=C(O)[C@H](CCl)NC(=O)[C@@H]1CCCN1	6.25 µg/mL (≈ 28.3 µM)	> 100 µg/mL	> 100 µg/mL	12.5 µg/mL (≈ 56.6 µM)	0.39 µg/mL (≈ 1.77 µM)	1.56 µg/mL (≈ 7.07 µM)	< 0.1 µg/mL	25 µg/mL (≈ 113 µM)	6.25 µg/mL (≈ 28.3 µM)						
CSCC[C@H](N)C(=O)N[C@@H](C)C(=O)N[C@@H](CCl)C(=O)O	> 100 µg/mL	> 100 µg/mL	> 100 µg/mL	< 0.1 µg/mL	0.05 µg/mL (≈ 0.153 µM)	0.025 µg/mL (≈ 0.0767 µM)	6.25 µg/mL (≈ 19.2 µM)	> 100 µg/mL	25 µg/mL (≈ 76.7 µM)	> 100 µg/mL	> 100 µg/mL				
CC(C)C[C@H](N)C(=O)N[C@@H](CCl)C(=O)O	3.12 µg/mL (≈ 13.2 µM)	25 µg/mL (≈ 106 µM)	50 µg/mL (≈ 211 µM)	1.56 µg/mL (≈ 6.59 µM)	0.025 µg/mL (≈ 0.106 µM)	0.0125 µg/mL (≈ 0.0528 µM)	< 0.1 µg/mL	6.25 µg/mL (≈ 26.4 µM)	< 0.1 µg/mL						
CC(C)[C@H](N)C(=O)N[C@@H](C)C(=O)N[C@@H](CCl)C(=O)O	> 100 µg/mL		> 100 µg/mL	3.12 µg/mL (≈ 10.6 µM)	0.05 µg/mL (≈ 0.17 µM)	0.025 µg/mL (≈ 0.0851 µM)	> 100 µg/mL	> 100 µg/mL	0.1 µg/mL (≈ 0.34 µM)						
NCC(=O)N[C@@H](CCl)C(=O)O	3.12 µg/mL (≈ 17.3 µM)	> 100 µg/mL	1.56 µg/mL (≈ 8.64 µM)	0.39 µg/mL (≈ 2.16 µM)	0.025 µg/mL (≈ 0.138 µM)	0.05 µg/mL (≈ 0.277 µM)	> 100 µg/mL	0.2 µg/mL (≈ 1.11 µM)	0.05 µg/mL (≈ 0.277 µM)	1.56 µg/mL (≈ 8.64 µM)	> 100 µg/mL				
CC(C)[C@H](N)C(=O)N[C@@H](CCl)C(=O)O	1.56 µg/mL (≈ 7.01 µM)	100 µg/mL (≈ 449 µM)	> 100 µg/mL	1.56 µg/mL (≈ 7.01 µM)	0.025 µg/mL (≈ 0.112 µM)	< 0.0125 µg/mL	< 0.1 µg/mL	12.5 µg/mL (≈ 56.1 µM)	< 0.1 µg/mL						
CSCC[C@H](N)C(=O)N[C@@H](CCl)C(=O)N[C@@H](CCl)C(=O)O	1.56 µg/mL (≈ 4.33 µM)	> 100 µg/mL	12.5 µg/mL (≈ 34.7 µM)	< 0.1 µg/mL	0.025 µg/mL (≈ 0.0694 µM)	0.0125 µg/mL (≈ 0.0347 µM)	0.05 µg/mL (≈ 0.139 µM)	0.39 µg/mL (≈ 1.08 µM)	6.25 µg/mL (≈ 17.3 µM)	> 100 µg/mL	> 100 µg/mL				
NC(=O)CC[C@H](N)C(=O)N[C@@H](CCl)C(=O)O	1.56 µg/mL (≈ 6.2 µM)	> 100 µg/mL	> 100 µg/mL	0.78 µg/mL (≈ 3.1 µM)	0.05 µg/mL (≈ 0.199 µM)	0.05 µg/mL (≈ 0.199 µM)	0.78 µg/mL (≈ 3.1 µM)	> 100 µg/mL	< 0.1 µg/mL						
N[C@@H](CCl)C(=O)N[C@@H](CCl)C(=O)N[C@@H](CCl)C(=O)O	25 µg/mL (≈ 74.7 µM)		6.25 µg/mL (≈ 18.7 µM)	0.78 µg/mL (≈ 2.33 µM)	0.2 µg/mL (≈ 0.598 µM)	0.1 µg/mL (≈ 0.299 µM)	< 0.1 µg/mL	6.25 µg/mL (≈ 18.7 µM)	0.39 µg/mL (≈ 1.17 µM)						
CC[C@H](N)C(=O)N[C@@H](CCl)C(=O)O	1.56 µg/mL (≈ 7.48 µM)	> 100 µg/mL	1.56 µg/mL (≈ 7.48 µM)	< 0.1 µg/mL	0.025 µg/mL (≈ 0.12 µM)	0.025 µg/mL (≈ 0.12 µM)	6.25 µg/mL (≈ 30 µM)	< 0.1 µg/mL	12.5 µg/mL (≈ 59.9 µM)	25 µg/mL (≈ 120 µM)	50 µg/mL (≈ 240 µM)				
C[C@H](N)C(=O)N[C@@H](CCl)C(=O)O						0.0125 µg/mL (≈ 0.0642 µM)						0.0117 µmol/min/mg	0 µmol/min/mg		
N[C@@H](Cc1ccccc1)C(=O)N[C@@H](CCl)C(=O)O	25 µg/mL (≈ 92.3 µM)	100 µg/mL (≈ 369 µM)	100 µg/mL (≈ 369 µM)	6.25 µg/mL (≈ 23.1 µM)	0.05 µg/mL (≈ 0.185 µM)	0.05 µg/mL (≈ 0.185 µM)	0.39 µg/mL (≈ 1.44 µM)	12.5 µg/mL (≈ 46.2 µM)	< 0.1 µg/mL						
C[C@H](N)C(=O)N[C@@H](C)C(=O)N[C@@H](CCl)C(=O)O	> 100 µg/mL		> 100 µg/mL	12.5 µg/mL (≈ 47 µM)	0.025 µg/mL (≈ 0.0941 µM)	0.025 µg/mL (≈ 0.0941 µM)	> 100 µg/mL	> 100 µg/mL	0.2 µg/mL (≈ 0.753 µM)						
O=C(N[C@H](CO)[C@H](O)c1ccc([N+](=O)[O-])cc1)C(Cl)Cl														0.0176 µmol/min/mg	0.0541 µmol/min/mg
CSCC[C@H](N)C(=O)N[C@@H](CCl)C(=O)O		50 µg/mL (≈ 196 µM)							1.56 µg/mL (≈ 6.12 µM)		50 µg/mL (≈ 196 µM)				
NCCC(=O)N[C@@H](CCl)C(=O)O	> 100 µg/mL	> 100 µg/mL	> 100 µg/mL	> 100 µg/mL	0.78 µg/mL (≈ 4.01 µM)	6.25 µg/mL (≈ 32.1 µM)	> 100 µg/mL	> 100 µg/mL							
CC[C@H](C)[C@H](N)C(=O)N[C@@H](CCl)C(=O)O	3.12 µg/mL (≈ 13.2 µM)	12.5 µg/mL (≈ 52.8 µM)	25 µg/mL (≈ 106 µM)	3.12 µg/mL (≈ 13.2 µM)	0.025 µg/mL (≈ 0.106 µM)	0.05 µg/mL (≈ 0.211 µM)	< 0.1 µg/mL	6.25 µg/mL (≈ 26.4 µM)	< 0.1 µg/mL						
CCC[C@H](N)C(=O)N[C@@H](CCl)C(=O)O					0.25 µg/mL (≈ 1.12 µM)										
CCCC[C@H](N)C(=O)N[C@@H](CCl)C(=O)O	3.12 µg/mL (≈ 13.2 µM)	> 100 µg/mL	3.12 µg/mL (≈ 13.2 µM)	< 0.1 µg/mL	0.0125 µg/mL (≈ 0.0528 µM)	0.0125 µg/mL (≈ 0.0528 µM)	3.12 µg/mL (≈ 13.2 µM)	25 µg/mL (≈ 106 µM)	25 µg/mL (≈ 106 µM)	6.25 µg/mL (≈ 26.4 µM)	> 100 µg/mL				
